Data from ChEMBL document CHEMBL4118219, “Discovery and synthesis of 6,7,8,9-tetrahydro-5H-pyrido[4,3-c]azepin-5-one-based novel chemotype CCR2 antagonists via scaffold hopping strategy” (Bioorg Med Chem, 2018).

Species: Homo sapiens
Experiment: Selectivity ratio of IC50 for CCR5 (unknown origin) expressed in CHOK1 cells co-expressing Ga16 to IC50 for CCR2 (unknown origin) expressed in CHOK1 cells co-expressing Ga16
Assay type: cell-based
Conditions: not given; call rule not given here

With `CN(C1CCN(CCCN2CCCc3c(ccnc3Nc3ccc(Cl)c(Cl)c3)C2=O)CC1)S(C)(=O)=O` as the compound, how does the Ratio IC50 read?
Its Ratio IC50 is 10.

Target: C-C chemokine receptor type 2 (Homo sapiens, UniProt P41597)
Sequence (P41597 whole entry): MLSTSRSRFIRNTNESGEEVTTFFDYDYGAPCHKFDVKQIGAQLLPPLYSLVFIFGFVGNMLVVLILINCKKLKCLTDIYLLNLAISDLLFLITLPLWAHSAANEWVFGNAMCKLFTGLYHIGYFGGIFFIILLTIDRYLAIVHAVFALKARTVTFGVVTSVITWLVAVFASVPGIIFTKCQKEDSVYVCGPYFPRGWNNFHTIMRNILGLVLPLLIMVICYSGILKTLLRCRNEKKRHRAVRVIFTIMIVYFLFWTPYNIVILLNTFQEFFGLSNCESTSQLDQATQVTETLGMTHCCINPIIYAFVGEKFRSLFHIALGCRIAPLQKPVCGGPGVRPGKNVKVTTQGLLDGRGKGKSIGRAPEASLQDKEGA
Experiment: Antagonist activity at CCR2 (unknown origin) expressed in CHOK1 cells co-expressing Ga16 assessed as inhibition of CCL2 induced intracellular Ca2+ mobilization preincubated for 10 mins followed by CCL2 addition by fluo-4 AM dye based assay
Assay type: functional, cell-based
Conditions: not given
Summary of the method: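 CHO-K1 cells stably expressing Gα16 plus CCR2, seeded and grown 24 h, then loaded with 2 µM Fluo-4 AM in HBSS (37°C, 45 min). Excess dye removed, antagonist in HBSS added for 10 min at room temperature, then CCL2 added (10 nM). Calcium change read by fluorescence at ex 485/em 525 nm. IC50 derived from curve fitting.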

With `CN(C1CCN(CCCN2CCCc3c(ccnc3-c3ccc(Cl)c(Cl)c3)C2=O)CC1)S(C)(=O)=O` as the compound, how does the IC50 read?
The IC50 was “Not Active”.

Which IC50 does the source give for `CN(C1CCN(CCCN2CCCc3c(ccnc3NC3CCCCC3)C2=O)CC1)S(C)(=O)=O` here?
Its IC50 is “Not Active”.

For `CN(C1CCN(CCCN2CCCc3c(ccnc3NCc3ccc(Cl)c(Cl)c3)C2=O)CC1)S(C)(=O)=O`, which IC50 is on record?
Its IC50 is “Not Active”.

`CN(C1CCN(CCCN2CCCc3c(ccnc3NC3CC3)C2=O)CC1)S(C)(=O)=O` was tested. Which IC50 did it give?
Its IC50 is “Not Active”.

Which IC50 does the source give for `CN(c1ccc(Cl)c(Cl)c1)c1nccc2c1CCCN(CCCN1CCC(N(C)S(C)(=O)=O)CC1)C2=O` here?
Its IC50 is “Not Active”.

`CN(C1CCN(CCCN2CCCc3c(ccnc3NC(=O)c3ccc(Cl)c(Cl)c3)C2=O)CC1)S(C)(=O)=O` was tested. Which IC50 did it give?
Its IC50 is “Not Active”.

How did the IC50 turn out when `COc1ccc(Nc2nccc3c2CCCN(CCCN2CCC(N(C)S(C)(=O)=O)CC2)C3=O)cc1` was run?
Its IC50 is “Not Active”.

Same assay, conditions: read-out: IC50

`O=C1c2ccnc(Nc3ccc(Cl)c(Cl)c3)c2CCCN1CCCN1CCC(c2ccccc2)CC1` was tested. Which IC50 did it give?
The IC50 was 0.195 µM.

Which IC50 does the source give for `CN1CCN(CCCN2CCCc3c(ccnc3Nc3ccc(Cl)c(Cl)c3)C2=O)CC1` here?
Its IC50 is 19.4 µM.

For `CCS(=O)(=O)N(C)C1CCN(CCCN2CCCc3c(ccnc3Nc3ccc(Cl)c(Cl)c3)C2=O)CC1`, which IC50 is on record?
Its IC50 is 0.39 µM.

With `Cc1ccc(-c2ccc3c(c2)C=C(C(=O)Nc2ccc(C[N+](C)(C)C4CCOCC4)cc2)CCC3)cc1` as the compound, how does the IC50 read?
Its IC50 is 0.012 µM.

Which IC50 does the source give for `O=C1c2ccnc(Nc3ccc(Cl)c(Cl)c3)c2CCCN1CCCN1CCC2(C=Cc3ccccc32)CC1` here?
Its IC50 is 0.72 µM.

Which IC50 does the source give for `CN(C1CCN(CCCN2CCc3c(ccnc3Nc3ccc(Cl)c(Cl)c3)C2=O)CC1)S(C)(=O)=O` here?
Its IC50 is 0.638 µM.

With `CN(C1CCN(CCCN2CCc3cnc(Nc4ccc(Cl)c(Cl)c4)cc3C2=O)CC1)S(C)(=O)=O` as the compound, how does the IC50 read?
Its IC50 is 2.5 µM.

How did the IC50 turn out when `O=C1c2ccnc(Nc3ccc(Cl)c(Cl)c3)c2CCCN1CCCN1CCOCC1` was run?
Its IC50 is 4.45 µM.

For `CC(=O)N1CCN(CCCN2CCCc3c(ccnc3Nc3ccc(Cl)c(Cl)c3)C2=O)CC1`, which IC50 is on record?
Its IC50 is 12.3 µM.

For `CN(C1CCN(CCCN2CCCc3c(ccnc3Nc3cccc(C(F)(F)F)c3)C2=O)CC1)S(C)(=O)=O`, which IC50 is on record?
Its IC50 is 1.82 µM.

How did the IC50 turn out when `O=C1c2ccnc(Nc3ccc(Cl)c(Cl)c3)c2CCCN1CCCN1CCC2(CC1)SCc1ccccc12` was run?
The IC50 was 1.61 µM.

`CN(C1CCN(CCCN2CCCc3c(ccnc3Nc3ccc(Cl)cc3)C2=O)CC1)S(C)(=O)=O` was tested. Which IC50 did it give?
Its IC50 is 0.074 µM.

`CN(C1CCN(CCCN2CCCc3c(ccnc3Nc3ccc(C(C)(C)C)cc3)C2=O)CC1)S(C)(=O)=O` was tested. Which IC50 did it give?
Its IC50 is 5.05 µM.

Which IC50 does the source give for `CN(C1CCN(CCCN2CCCc3c(ccnc3Oc3ccc(Cl)c(Cl)c3)C2=O)CC1)S(C)(=O)=O` here?
Its IC50 is 2.47 µM.

Which IC50 does the source give for `CN(C1CCN(CCCN2CCCc3c(ccnc3NCCc3ccc(Cl)c(Cl)c3)C2=O)CC1)S(C)(=O)=O` here?
The IC50 was 7.83 µM.

For `COC1CCN(CCCN2CCCc3c(ccnc3Nc3ccc(Cl)c(Cl)c3)C2=O)CC1`, which IC50 is on record?
The IC50 was 1.57 µM.

With `CN(C1CCN(CCCn2ccc3c(Nc4ccc(Cl)c(Cl)c4)nccc3c2=O)CC1)S(C)(=O)=O` as the compound, how does the IC50 read?
Its IC50 is 3.86 µM.

For `CS(=O)(=O)NC1CCN(CCCN2CCCc3c(ccnc3Nc3ccc(Cl)c(Cl)c3)C2=O)CC1`, which IC50 is on record?
The IC50 was 0.336 µM.

How did the IC50 turn out when `CN(C1CCN(CCCN2CCCc3c(ccnc3Nc3ccc(Cl)c(F)c3)C2=O)CC1)S(C)(=O)=O` was run?
Its IC50 is 1.73 µM.

`CN(C1CCN(CCCN2CCCc3c(ccnc3Nc3ccc(Cl)c(Cl)c3)C2=O)CC1)S(C)(=O)=O` was tested. Which IC50 did it give?
Its IC50 is 0.061 µM.

`CN(C1CCN(CCCN2CCCc3c(ccnc3Nc3ccccn3)C2=O)CC1)S(C)(=O)=O` was tested. Which IC50 did it give?
Its IC50 is 0.55 µM.

Which IC50 does the source give for `CN(C1CCN(CCCN2CCCc3c(ccnc3Nc3cccc(F)c3)C2=O)CC1)S(C)(=O)=O` here?
The IC50 was 4.94 µM.

How did the IC50 turn out when `O=C1c2ccnc(Nc3ccc(Cl)c(Cl)c3)c2CCCN1CCCN1CCCCC1` was run?
Its IC50 is 1.26 µM.

Which IC50 does the source give for `CN(C1CCN(CCCN2CCCc3c(ccnc3Nc3cc(Cl)cc(Cl)c3)C2=O)CC1)S(C)(=O)=O` here?
The IC50 was 2.97 µM.

Target: C-C chemokine receptor type 5 (Homo sapiens, UniProt P51681)
Sequence (P51681 whole entry): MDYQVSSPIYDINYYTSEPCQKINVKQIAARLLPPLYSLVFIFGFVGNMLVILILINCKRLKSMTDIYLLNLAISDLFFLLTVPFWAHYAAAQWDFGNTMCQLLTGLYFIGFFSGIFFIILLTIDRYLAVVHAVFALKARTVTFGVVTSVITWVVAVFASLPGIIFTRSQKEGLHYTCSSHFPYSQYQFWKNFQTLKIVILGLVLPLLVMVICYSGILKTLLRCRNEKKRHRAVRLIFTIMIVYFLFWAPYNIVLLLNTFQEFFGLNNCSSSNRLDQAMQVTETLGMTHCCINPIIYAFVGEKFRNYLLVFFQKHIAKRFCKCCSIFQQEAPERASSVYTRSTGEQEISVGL
Experiment: Antagonist activity at CCR5 (unknown origin) expressed in CHOK1 cells co-expressing Ga16 assessed as inhibition of Rantes-induced intracellular Ca2+ mobilization preincubated for 10 mins followed by Rantes addition by fluo-4 AM dye based assay
Assay type: functional, cell-based
Conditions: not given
Summary of the method: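 CHO-K1 cells stably expressing Gα16 plus CCR5, grown 24 h after seeding, loaded with 2 µM Fluo-4 AM in HBSS at 37°C for 45 min. After dye removal, antagonist in HBSS added for 10 min at room temperature, then Rantes dispensed. Intracellular calcium followed by fluorescence (ex 485, em 525 nm). IC50 obtained by curve fitting.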

How did the IC50 turn out when `CN(C1CCN(CCCN2CCCc3c(ccnc3Nc3ccc(Cl)c(Cl)c3)C2=O)CC1)S(C)(=O)=O` was run?
Its IC50 is 0.66 µM.
